STAT1 blocker: STAT1 signaling inhibitors, primary screen, cell-based, HTS, luciferase reporter; inhibition, % at 5.5 µM; actives 0.35% (n = 200,000); NIH 3T3 STAT1-luciferase reporter, IFN-gamma, luminescence;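 active means inhibition above a set limit, the mean inhibition across all tested compounds plus 3 SD, cut at about 34% in these data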;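 further: 0% = IFN-gamma with DMSO and 100% = IFN-gamma with 300 µM nifuroxazide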
STAT3 blocker: IL-6 driven STAT3 reporter inhibitors, primary screen, U3A cells, luciferase, luminescence, MLSCN library. IL-6 STAT3-luciferase reporter; host cell line lacks STAT1. inhibition, % at 5.5 µM. actives 0.89% (n = 190,000). AID 862, 2007;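 active means inhibition above the mean inhibition across all screened compounds plus 3 SD, cut at about 44% in these data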;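 further: 0% = DMSO only wells and 100% = 100 µM nifuroxazide control wells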
STAT1 act: STAT1 signaling activators, primary screen, cell-based, HTS, luciferase reporter | NIH 3T3 STAT1-luciferase reporter, IFN-gamma, luminescence; 100% = IFN-gamma alone, no compound | activation (% of control), % at 5.5 µM | actives 2.6% (n = 200,000) | AID 932, 2007;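 active means activation above the screen-wide mean activation plus 3 SD, cut at about 130% in these data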;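 further: raw ratio to IFN-gamma control signal so 100% means no change and 0% no light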
STAT3 act: IL-6 driven STAT3 reporter potentiators, primary screen, U3A cells, luciferase, luminescence, MLSCN library. IL-6 STAT3-luciferase reporter; 100% = signal with IL-6 EC80 alone. activation (% of control), % at 5.6 µM. actives 0.91% (n = 190,000). AID 871, 2007;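 active means activation above the screen-wide mean of compound activation plus 3 SD, cut at about 130% in these data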;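 further: 0% = background luminescence of wells with medium and substrate only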
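Material: STAT3-luciferase reporter U3A cells; Probe or stimulus: IL-6 (33 ng/mL); Incubation: compound pre-incubation 1 h before IL-6, then 6 h stimulation at 37 °C; Technique: luminescence from STAT3-driven luciferase reporter; Evaluation: % activation versus median of IL-6-stimulated wells; Controls: IL-6-only high control.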
FLuc stim CS: FLuc activators, initial screening, artefact control for FLuc-dependent activation tests, biochemical, ATPlite luminescence; ATPlite luciferase biochemical, 10 min; 0 = ATP-free wells, 1 = DMSO control; Luciferin 4-monooxygenase (Photinus pyralis), P08659; activation factor at 10 µM; 200,000 tested, under 10 active;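 active means luciferase activation factor, scaled between plate controls, of at least 2 with compound at 10 µM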
Target sequence (P08659 whole entry, looked up): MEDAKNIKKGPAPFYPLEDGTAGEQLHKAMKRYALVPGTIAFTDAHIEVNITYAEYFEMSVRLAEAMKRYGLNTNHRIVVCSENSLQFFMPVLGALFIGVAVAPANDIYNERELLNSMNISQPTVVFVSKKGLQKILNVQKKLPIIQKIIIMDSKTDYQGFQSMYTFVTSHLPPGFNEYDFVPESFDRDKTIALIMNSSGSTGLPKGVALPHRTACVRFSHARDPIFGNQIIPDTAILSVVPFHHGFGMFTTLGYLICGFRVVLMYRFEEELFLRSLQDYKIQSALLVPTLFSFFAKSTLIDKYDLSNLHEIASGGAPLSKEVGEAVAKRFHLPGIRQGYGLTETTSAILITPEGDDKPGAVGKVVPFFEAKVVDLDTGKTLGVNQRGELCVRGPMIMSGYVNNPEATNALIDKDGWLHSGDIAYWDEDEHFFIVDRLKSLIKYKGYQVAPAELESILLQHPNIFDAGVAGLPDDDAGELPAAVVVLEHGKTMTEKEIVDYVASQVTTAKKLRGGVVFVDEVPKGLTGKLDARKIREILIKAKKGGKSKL
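System: Luciferase/luciferin detection reagent, cell-free biochemical luciferase assay | Medium: PBS buffer for ATP | Dosing: Test compounds dosed from 2 mM stocks in 100% DMSO | Timing: 10 min at ambient temperature | Signal: Luminescence measurement of luciferase light output | Evaluation: Luciferase activation, seen as luminescence increase over controls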
FLuc inh counter: firefly luciferase enzyme inhibitors, primary screen, artefact control for luciferase-based inhibitor screens, biochemical, luminescence, ATPLite; 10 min; inhibition, % at 10 µM; actives 1.5% (n = 200,000); AID 1006, 2008;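 active means inhibition above about 50% when tested at 10 µM, limit read from the data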
* = called active by the depositor; . = not tested or not shown. Only some compounds are listed: those with a hit (about 4.9% of all), similar ones and a draw of the others.

SMILES	STAT1 blocker	STAT3 blocker	STAT1 act	STAT3 act	FLuc stim CS	FLuc inh counter
O=C(c1ccccc1)c1cc2ccccc2o1	-34.2	-6.3	131.3*	108.4	0.9	12.3
Cc1ccc(N2C(=O)c3ccc(N)cc3C2=O)cc1	-53.8	-7.0	148.9*	110.8	0.7	26.4
O=C(CCc1nnc(-c2ccc(-c3ccccc3)cc2)o1)N1CCCCC1	-19.0	21.1	115.3	85.8	1	4.4
O=C(Nc1cccc(S(=O)(=O)Nc2ccccc2Cl)c1)c1ccc(N2CCCC2)c([N+](=O)[O-])c1	-1.1	-4.1	101.0	99.1	1	-4.6
CC1=C(C(=O)OCC2CCCO2)C(c2coc3ccc(Cl)cc3c2=O)C2=C(CCCC2=O)N1 (stereo not drawn)	7.6	-26.6	93.2	134.1*	1.1	-7.4
O=C(NC1=NCCS1)Nc1ccccc1	-37.3	12.0	134.6*	93.1	0.6	42.1
CCCS(=O)(=O)Nc1ccc(-c2ccc3nnc(C)n3n2)cc1	12.7	29.2	86.7	79.4	1	4.1
Cc1ccc(-c2nc(N/N=C/c3ccccc3[N+](=O)[O-])c3ccccc3n2)cc1	-26.1	25.0	123.5	87.0	0.4	63.7*
CCC(=O)Nc1ccc(/C(C)=N\NS(=O)(=O)c2ccc(C)cc2)cc1	1.8	-1.1	98.4	107.5	1	0.8
CN(C)/C=C/C(=O)c1ccc(F)cc1	-0.9	17.7	100.8	90.1	1	-2.8
O=c1sc2ccccc2n1CCCOc1ccccc1	-34.3	13.8	131.3*	91.2	0.9	14.2
Cc1ccc(-c2cn(-c3ccccc3)c(SCC(=O)NC3CCS(=O)(=O)C3)n2)cc1C (stereo not drawn)	-40.5	-26.1	136.1*	122.0	0.7	26.6
O=C(N/N=C/c1cn(-c2ccccc2)nc1-c1cc2ccccc2o1)c1ccccc1Br	-22.5	11.3	120.3	93.2	0.9	5.5
Cc1cccn2c(NC(=O)c3cccs3)c(-c3ccccc3)nc12	-0.2	-2.1	100.1	104.6	1	-3.5
COc1ccc(CN=C2NN=C(c3ccc(Cl)cc3)CS2)cc1	-48.9	-6.7	143.7*	106.7	0.9	5.9
Cc1nc(-c2ccc(O)c(O)c2)cs1	6.6	9.8	93.8	96.6	1	-1.0
COc1ccc(NC(=O)C2CCCO2)cc1Cl (stereo not drawn)	2.4	4.4	97.8	96.5	1	-1.1
O=C1C2C3C=CC(C4CC34)C2C(=O)N1/N=C/c1c[nH]c2ccccc12 (stereo not drawn)	-37.7	24.0	133.4*	87.6	0.2	77.8*
O=C(c1ccc2c(=O)n(C3CCCC3)c(=S)[nH]c2c1)N1CCCCCC1	20.4	33.6	80.8	78.1	1.1	-7.7
Cn1c(SCC(=O)N=Nc2c(O)[nH]c3ccccc23)nc2ccccc21	-4.1	-25.6	103.6	123.4	1	1.0
CC(=O)N1CCc2cc(S(=O)(=O)NC(C(=O)Nc3ccc4c(c3)OCCO4)C(C)C)ccc21 (stereo not drawn)	4.0	7.5	97.4	99.2	1	1.0
Cc1cc(=O)n2[nH]c(N)c(N=Nc3ccccc3F)c2n1	-5.6	6.1	104.9	97.2	1	-0.9
COC(=O)c1c(-c2ccc(C)cc2)csc1NC(=O)c1c(-c2ccccc2)noc1C	-13.5	-5.4	111.8	104.6	1	-4.6
Cc1cc(NC(=O)/C=C/c2ccccc2Cl)no1	-39.6	-8.7	135.4*	109.7	1	-2.2
COCCn1c(C)cc(C(=O)CSc2n[nH]c(N)n2)c1C	-6.6	0.6	102.3	101.3	0.9	5.1
SMILES	STAT1 blocker	STAT3 blocker	STAT1 act	STAT3 act	FLuc stim CS	FLuc inh counter
COc1ccc2nc(NC(C)=O)sc2c1	-43.2	-2.3	138.6*	103.0	0.9	8.9
O=C(/C=C/N1CCOCC1)c1coc2ccccc12	-39.6	8.9	136.0*	95.8	0.5	54.1*
COc1ccc(S(=O)(=O)Nc2ccccn2)cc1OC	6.2	1.1	94.2	98.7	1.1	-5.5
COc1ccccc1C(=O)NNC(=O)c1ccc(F)cc1	-22.8	-14.0	120.4	112.4	0.9	9.9
CN(C)c1ccc(NC(=O)/C=C/c2ccccc2Cl)cc1	-54.3	7.2	149.1*	96.8	0.4	63.9*
CCCn1c(SCC(=O)Nc2cc(S(=O)(=O)N3CCOCC3)ccc2OC)n[nH]c1=O	1.0	-0.2	99.1	98.0	1.1	-5.5
O=C(CCc1nnc(-c2ccccc2)o1)NC1CCCCC1	-35.2	-4.8	130.5*	106.1	1	-4.4
COc1ccc(N(C(C)C(=O)Nc2cccnc2)S(C)(=O)=O)cc1 (stereo not drawn)	-34.6	9.7	129.8*	94.5	1.1	-11.4
Fc1cccc(C2NN=C(c3ccccc3)S2)c1 (stereo not drawn)	-71.1	39.5	163.4*	66.1	0.3	67.4*
O=C1CC(c2ccccc2)Cc2nc(N3CCc4ccccc43)ncc21 (stereo not drawn)	-2.3	-4.5	102.1	103.6	.	.
CC(=O)c1ccc(Nc2ccc(-c3ccccc3C)nn2)cc1	-46.6	4.2	144.5*	98.3	0.7	28.2
CCN(CC)S(=O)(=O)c1ccc(C(=O)NC(=S)N(CCC#N)Cc2cccnc2)cc1	-4.5	10.8	102.9	97.4	1	-0.9
O=C(CS(=O)(=O)c1ccccc1)Nc1ccc(Br)cn1	5.5	8.1	95.2	93.4	1	0.9
COc1ccc(C2(C)NC(=O)N(CC(=O)Nc3ccc(-c4nc5ccc(C)cc5s4)cc3)C2=O)cc1 (stereo not drawn)	-51.0	19.3	143.8*	87.3	0.6	35.2
Cc1ccc(C2C(C#N)=C(N)N(c3cccnc3)C3=C2C(=O)CCC3)c(C)c1 (stereo not drawn)	-1.5	2.1	101.9	100.2	1.1	-8.9
CCC1CCCCN1C(=O)COC(=O)c1n[nH]c2ccccc12 (stereo not drawn)	-17.4	1.1	116.1	103.0	1	2.1
Cc1ccc(-n2nnnc2SCn2nnc3ccccc3c2=O)cc1	-7.1	-5.1	106.6	108.3	1	-0.8
CC(=O)c1sc(NC(=O)c2ccc(C)c(C)c2)nc1C	-50.0	32.9	146.9*	75.0	0.7	31.2
Cc1ccc(C(=O)Nc2nc(C(C)(C)C)cs2)s1	-49.8	7.6	146.1*	97.4	0.8	22.4
CN(C)c1ccc(NC(=O)c2ccc([N+](=O)[O-])cc2Cl)cc1	-50.8	11.0	144.9*	93.7	0.7	27.1
O=C(NCc1ccccc1)NC1CCS(=O)(=O)C1 (stereo not drawn)	3.2	-2.4	96.7	105.3	1.1	-6.2
CSc1ccc(C2c3[nH]c4ccccc4c3CCN2C(=O)c2cc(C)n(C)n2)cc1 (stereo not drawn)	-34.9	-47.0	132.3*	148.0*	1	-2.9
CSc1nsc(N/N=C/c2ccc3c(c2)OCO3)c1C#N	-53.7	14.2	149.6*	94.1	0.6	35.3
COc1cccc(NC(=O)CSc2nc3c(oc4ccccc43)c(=O)[nH]2)c1	-3.4	1.2	103.0	98.9	0.4	59.5*

High-throughput results: PubChem, several laboratories
